This is an account of results in ChEMBL document CHEMBL1145203, “Synthesis of new benzoxazinone derivatives as neuropeptide Y5 antagonists for the treatment of obesity” (J Med Chem, 2005).

One may read the IC50 as the concentration that inhibits the measured activity by half. The term inhibition denotes the share of the control response that was lost under treatment.

SMILES strings stand for the structures.

Test [1] addresses T1, Neuropeptide Y receptor type 5 (Rattus norvegicus, UniProt Q63634).
T1 sequence (Q63634 whole entry): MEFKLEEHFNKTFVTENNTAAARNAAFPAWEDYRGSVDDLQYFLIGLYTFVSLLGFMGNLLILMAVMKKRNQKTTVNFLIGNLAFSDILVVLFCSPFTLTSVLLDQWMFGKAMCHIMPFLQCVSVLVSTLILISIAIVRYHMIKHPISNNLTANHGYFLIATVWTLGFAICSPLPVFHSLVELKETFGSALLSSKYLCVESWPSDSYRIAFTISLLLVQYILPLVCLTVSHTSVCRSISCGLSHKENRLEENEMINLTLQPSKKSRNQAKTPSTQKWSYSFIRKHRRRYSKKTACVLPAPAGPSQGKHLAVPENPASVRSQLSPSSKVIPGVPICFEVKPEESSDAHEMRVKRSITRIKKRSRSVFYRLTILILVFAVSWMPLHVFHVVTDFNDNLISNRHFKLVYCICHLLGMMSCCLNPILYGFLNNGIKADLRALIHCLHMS
As to the kind of experiment: Inhibition of [125I]PYY binding to the rat NPY Y5 receptor in C6 cells. It counts as cell-based. Summed up: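 Radioligand [125I]-PYY 100 pM, incubated 2 h at 25 °C. Stopped with ice-cold buffer, filtered and washed, bound radioactivity counted. Nonspecific binding defined with 1 µM pNPY; triplicate.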

Test [2] deals with T2, Neuropeptide Y receptor type 5 (Rattus norvegicus) (UniProt Q63634).
T2 sequence (whole entry): T1 sequence (Q63634 whole entry)
In words: Inhibition of PYY effect on forskolin-stimulated cyclic AMP formation in C6 cells expressing rat NPY Y5 receptor. It counts as functional, cell-based. Further details: concentration or dose not given beside the values. To be noted: concentration not given here. Summed up: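 C6 cells stably expressing rat NPY Y5, grown to 80% confluency in serum-free DMEM with L-glutamine, penicillin and streptomycin. Cells trypsinised 2 h before assay, about 50 000 cells/well. Compounds added with or without PYY; forskolin-stimulated cAMP measured after 30 min by FlashPlate with [125I]succinyl cAMP tracer. Expressed as % cAMP formation versus forskolin controls without PYY; three experiments in duplicate.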

Compound `O=C(CN1CCC(N2C(=O)OCc3ccccc32)CC1)Nc1ccccc1` displayed an IC50 in test [1] above 1000 nM. On to `Cc1ccc2c(c1)COC(=O)N2C1CCN(CC(=O)Nc2ccc(Oc3ccccc3)cc2)CC1`, for which the IC50 in test [1] worked out at 104 nM. For the same compound, the inhibition in test [2] came out at 94.5%. As to `O=C(CN1CCC(N2C(=O)OCc3cc(Cl)ccc32)CC1)Nc1ccccc1C(=O)c1ccccc1`, the IC50 in test [1] is above 1000 nM. Regarding `O=C(CN1CCC(N2C(=O)OCc3cc(Cl)ccc32)CC1)Nc1ccc2c(c1)-c1ccccc1C2=O`, the IC50 in test [1] amounted to 25 nM. Besides, the inhibition in test [2] came to 100%. In turn, `O=C(CN1CCC(N2C(=O)OCc3ccccc32)CC1)Nc1cccc2c1-c1ccccc1C2=O` displayed an IC50 in test [1] of 138 nM. For the compound `O=C(CN1CCC(N2C(=O)OCc3ccccc32)CC1)Nc1ccc2c(c1)-c1ccccc1C2O` (stereo not given), the IC50 in test [1] stood at 8.7 nM. In test [2], the inhibition worked out at 96.1%. As for `N#Cc1ccc(NC(=O)CN2CCC(N3C(=O)OCc4cc(Cl)ccc43)CC2)cc1`, in test [1], the IC50 turned out to be 199 nM. In test [2], this compound returned an inhibition of 91.5%. Regarding `O=C(CN1CCC(N2C(=O)OCc3cc(Cl)ccc32)CC1)Nc1ccc2ncccc2c1`, in test [1], the IC50 was 148 nM. The inhibition in test [2] was 71.9%. For `Cc1cccc2c1N(C1CCN(CC(=O)Nc3ccc4c(c3)-c3ccccc3C4=O)CC1)C(=O)OC2` the same measures were 50 nM and 93.8%. In turn, `O=C(CN1CCC(N2C(=O)OCc3ccccc32)CC1)Nc1ccccc1C(=O)c1ccccc1` gave an IC50 in test [1] above 1000 nM. In test [1], `N#Cc1ccc(NC(=O)CN2CCC(N3C(=O)OCc4ccccc43)CC2)cc1` had an IC50 of 132 nM. Besides, in test [2], the inhibition came to 88.7%. As for `Cc1cccc2c1N(C1CCN(CC(=O)Nc3ccc(Cl)cc3)CC1)C(=O)OC2`, in test [1], the concentration for half-maximal inhibition (IC50) is above 1000 nM. On to `O=C(CN1CCC(N2C(=O)OCc3cc(Cl)ccc32)CC1)Nc1ccc(C2CCCCC2)cc1`, for which, in test [1], the IC50 was 112 nM. Further, the inhibition in test [2] stood at 98.4%.

As for `Cn1c2ccccc2c2cc(NC(=O)CN3CCC(N4C(=O)OCc5ccccc54)CC3)ccc21`, the IC50 in test [1] was determined as 9.6 nM. The inhibition in test [2] worked out at 88.7%.

Take `O=C(CN1CCC(N2C(=O)OCc3cc(F)ccc32)CC1)Nc1ccc2ncccc2c1`: the inhibition in test [2] amounted to 93.3%.

Take `O=C(CN1CCC(N2C(=O)OCc3ccccc32)CC1)Nc1ccc(Cl)cc1`: the IC50 in test [1] came out at 300 nM. For the compound `CCn1c2ccccc2c2cc(NC(=O)CN3CCC(N4C(=O)OCc5cc(Cl)ccc54)CC3)ccc21`, the IC50 in test [1] was found to be 100 nM. Further, the inhibition in test [2] was 99.3%. For `Cc1cccc2c1N(C1CCN(CC(=O)Nc3ccc(C(=O)c4ccccc4)cc3)CC1)C(=O)OC2` the same measures were 39.6 nM and 100%. For the compound `COC(=O)c1ccccc1NC(=O)CN1CCC(N2C(=O)OCc3cc(C)ccc32)CC1`, in test [1], the IC50 was above 1000 nM. The same measure, in the same setting: the figure for `Cc1cccc2c1N(C1CCN(CC(=O)Nc3ccccc3C(=O)c3ccccc3)CC1)C(=O)OC2` is above 1000 nM; for `COC(=O)c1ccccc1NC(=O)CN1CCC(N2C(=O)OCc3ccccc32)CC1` it is above 1000 nM.

As for `O=C(CN1CCC(N2C(=O)OCc3ccccc32)CC1)Nc1ccc2c(c1)-c1ccccc1C2=O`, in test [1], the IC50 stood at 23.3 nM. For the same compound, the inhibition in test [2] was found to be 100%. In test [1], `O=C(CN1CCC(N2C(=O)OCc3ccccc32)CC1)Nc1ccc2c(c1)C(=O)c1ccccc1-2` gave an IC50 above 1000 nM. The same measure, in the same setting: the figure for `Cc1cccc2c1N(C1CCN(CC(=O)Nc3ccccc3)CC1)C(=O)OC2` is above 1000 nM.

In test [1], `Cc1cccc2c1N(C1CCN(CC(=O)Nc3ccc4c(c3)-c3ccccc3C4O)CC1)C(=O)OC2` (stereo not given) registered an IC50 of 30 nM. This compound yielded an inhibition in test [2] of 100%. The compound `CCn1c2ccccc2c2cc(NC(=O)CN3CCC(N4C(=O)OCc5cccc(OC)c54)CC3)ccc21` displayed an IC50 in test [1] of 765 nM. The same compound came in with an inhibition in test [2] of 19.2%. With `CCn1c2ccccc2c2cc(NC(=O)CN3CCC(N4C(=O)OCc5c(Cl)cccc54)CC3)ccc21`, in test [2], the inhibition came out at 83.4%.

With `O=C(CN1CCC(N2C(=O)OCc3cc(Cl)ccc32)CC1)Nc1ccc(C(=O)c2ccccc2)cc1`, the IC50 in test [1] worked out at 11.2 nM. In addition, the inhibition in test [2] is 97.4%. Consider `COC(=O)c1ccccc1NC(=O)CN1CCC(N2C(=O)OCc3cc(Cl)ccc32)CC1`, for which the IC50 in test [1] was above 1000 nM. `COc1cccc2c1N(C1CCN(CC(=O)Nc3ccc4oc5ccccc5c4c3)CC1)C(=O)OC2` gave an IC50 in test [1] of 55.7 nM. The inhibition in test [2] worked out at 23.6%.

In test [1], `CC(=O)c1ccc(NC(=O)CN2CCC(N3C(=O)OCc4cc(C)ccc43)CC2)cc1` returned an IC50 of 26 nM. For the same compound, in test [2], the inhibition was 89.4%. For `CCn1c2ccccc2c2cc(NC(=O)CN3CCC(N4C(=O)OCc5cccc(C)c54)CC3)ccc21` the same measures were 50 nM and 96.9%. Compound `COC(=O)c1ccccc1NC(=O)CN1CCC(N2C(=O)OCc3cccc(C)c32)CC1` had an IC50 in test [1] above 1000 nM. Consider `CC(=O)c1ccc(NC(=O)CN2CCC(N3C(=O)OCc4cc(Cl)ccc43)CC2)cc1`, for which the IC50 in test [1] is 21 nM. The compound also showed an inhibition in test [2] of 99.9%. For the compound `O=C(CN1CCC(N2C(=O)OCc3cc(Cl)ccc32)CC1)Nc1ccc2c(c1)-c1ccccc1C2O` (stereo not given), the IC50 in test [1] was determined as 8 nM. In addition, in test [2], the inhibition turned out to be 100%.

`O=C(CN1CCC(N2C(=O)OCc3cc(Cl)ccc32)CC1)Nc1ccc2c(c1)C(=O)c1ccccc1-2` displayed an IC50 in test [1] of 69 nM. Also, in test [2], the inhibition amounted to 94%.

With `Cc1ccc2c(c1)COC(=O)N2C1CCN(CC(=O)Nc2ccc3c(c2)C(=O)c2ccccc2-3)CC1`, the IC50 in test [1] was determined as 86.7 nM. Besides, the inhibition in test [2] came to 93.9%. For `CC(=O)c1ccc(NC(=O)CN2CCC(N3C(=O)OCc4ccccc43)CC2)cc1` the same measures were 17.3 nM and 95.4%.

As to `O=C(CN1CCC(N2C(=O)OCc3cc(Cl)ccc32)CC1)Nc1ccc(Oc2ccccc2)cc1`, in test [1], the IC50 turned out to be 60.7 nM. Moreover, in test [2], the inhibition was 99.2%. Compound `O=C(CN1CCC(N2C(=O)OCc3ccccc32)CC1)Nc1ccc(Oc2ccccc2)cc1` displayed an IC50 in test [1] of 20 nM. In test [2], this compound showed an inhibition of 100%.
